From ChEMBL document CHEMBL1138602, “Discovery of sodium 6-[(5-chloro-2-{[(4-chloro-2-fluorophenyl)methyl]oxy}phenyl)methyl]-2-pyridinecarboxylate (GSK269984A) an EP(1) receptor antagonist for the treatment of inflammatory pain” (Bioorg Med Chem Lett, 2009)
Activity calls are given as the source filed them. The rule behind the calls is not given here.

Experiments:
[1] = Drug level in rat blood at 0.5 mg/kg/hr administered by infusion for 12 hrs; assay type: ADME, organism-based; conditions: intravenous, read-out: Drug uptake
How it was run: (§1)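 Steady-state 12 h infusion at 5 mL/kg/h to reach a target dose of 0.5 mg/kg/h; blood and brain concentrations measured. Data are the mean from three animals.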

[2] = Solubility in water after 0.5 hrs; assay type: physicochemical
How it was run: (§2)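 Solubility determined in water, FaSSIF and FeSSIF, all read at the 0.5 h time point.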

Rattus norvegicus [3] = experiment: Antianalgesic activity against complete Freund's adjuvant-induced rat inflammatory pain in rat assessed as reversal of hypersensitivity at 10 mg/kg, po bid for 5 days measured on day 5 after 1 hr; assay type: functional, organism-based; parameters: dose 10 mg/kg
Cytochrome P450 1A2 = molecular target: T1, Cytochrome P450 1A2 (Homo sapiens, UniProt P05177); experiment: Inhibition of human CYP1A2; assay type: ADME
T1 sequence (P05177 whole entry): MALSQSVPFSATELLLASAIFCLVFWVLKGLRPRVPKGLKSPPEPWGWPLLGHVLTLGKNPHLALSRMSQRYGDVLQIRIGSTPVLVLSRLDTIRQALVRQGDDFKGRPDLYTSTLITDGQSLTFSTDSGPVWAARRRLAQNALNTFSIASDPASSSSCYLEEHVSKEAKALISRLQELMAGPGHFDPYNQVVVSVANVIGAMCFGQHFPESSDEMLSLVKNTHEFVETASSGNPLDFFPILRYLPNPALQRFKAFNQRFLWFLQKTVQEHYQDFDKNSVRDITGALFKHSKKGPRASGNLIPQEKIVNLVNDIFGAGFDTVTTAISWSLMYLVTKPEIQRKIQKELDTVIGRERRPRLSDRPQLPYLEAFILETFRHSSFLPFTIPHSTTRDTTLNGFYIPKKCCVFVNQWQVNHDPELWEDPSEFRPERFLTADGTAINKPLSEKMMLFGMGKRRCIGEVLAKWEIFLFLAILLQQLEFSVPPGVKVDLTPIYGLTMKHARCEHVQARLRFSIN
How it was run: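 Inhibition of metabolism of fluorometric substrates (Cypex protocol); IC50 values are the mean of three experiments ± standard deviation.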

[4] = molecular target: T2, Prostaglandin G/H synthase 2 (Homo sapiens, UniProt P35354); experiment: Inhibition of COX2
T2 sequence (P35354 whole entry): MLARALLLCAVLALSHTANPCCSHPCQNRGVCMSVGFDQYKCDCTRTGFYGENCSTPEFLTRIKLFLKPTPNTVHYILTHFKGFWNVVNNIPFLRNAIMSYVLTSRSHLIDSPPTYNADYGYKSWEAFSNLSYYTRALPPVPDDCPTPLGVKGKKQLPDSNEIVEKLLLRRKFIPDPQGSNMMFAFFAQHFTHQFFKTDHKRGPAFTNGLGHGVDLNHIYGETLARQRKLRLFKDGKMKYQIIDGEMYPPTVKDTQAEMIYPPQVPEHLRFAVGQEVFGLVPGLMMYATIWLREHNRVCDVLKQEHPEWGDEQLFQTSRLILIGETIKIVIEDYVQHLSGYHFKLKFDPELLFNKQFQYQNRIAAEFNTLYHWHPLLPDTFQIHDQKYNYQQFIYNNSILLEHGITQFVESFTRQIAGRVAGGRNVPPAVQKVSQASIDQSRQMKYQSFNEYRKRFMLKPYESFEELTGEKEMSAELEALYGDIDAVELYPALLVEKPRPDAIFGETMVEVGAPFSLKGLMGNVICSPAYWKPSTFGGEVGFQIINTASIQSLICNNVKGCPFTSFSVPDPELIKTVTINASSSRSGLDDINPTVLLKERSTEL

[5] = Clearance in Beagle dog blood at 1 mg/kg administered by intravenous infusion for 1 hr; assay type: ADME, organism-based, Canis lupus familiaris; parameters: dose 1 mg/kg, route intravenous
How it was run: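 Intravenous administration as a 1 h infusion of a 1 mg/kg dose. Rats were male Sprague-Dawley; dogs were beagle; monkeys were cynomolgus. Blood clearance, Vss and half-life determined.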

MDR1 = experiment: Permeability in dog MDCK2 cells over expressing MDR1 assessed as efflux ratio after 1 hr; conditions: MDCK-MDR1
[6] = Drug level in blood of complete Freund's adjuvant-induced rat inflammatory pain model at 10 mg/kg, po administered after 23 hrs of adjuvant challenge measured after 1 hr; assay type: ADME, organism-based; parameters: dose 10 mg/kg, route oral; conditions: read-out: Drug uptake
How it was run: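 CFA rat study: oral doses of 1, 3 or 10 mg/kg given 23 h after intraplantar adjuvant, samples 1 h post-dose. Blood values are the mean from seven animals. Brain values are the mean from three animals.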

Rattus norvegicus [7] = experiment: Antianalgesic activity against complete Freund's adjuvant induced inflammatory pain in rat assessed as reversal of hypersensitivity dosed as po bid for 5 days measured after 1 hr on day 5; assay type: functional
[8] = Solubility in FeSSIF after 0.5 hrs; assay type: physicochemical; how it was run: as §2
[9] = molecular target: Prostaglandin E2 receptor EP4 subtype (Homo sapiens, UniProt P35408); experiment: Inhibition of EP4 receptor
[10] = Oral bioavailability in cynomolgus monkey at 3 mg/kg; assay type: ADME, organism-based, Macaca fascicularis; conditions: in vivo
[11] = Ratio of drug level in brain to blood of rat at 0.5 mg/kg/hr administered by infusion for 12 hrs; conditions: brain and blood, intravenous
[12] = Drug level in mouse brain at 0.5 mg/kg/hr administered by infusion for 12 hrs; assay type: ADME, organism-based; conditions: intravenous, read-out: Drug uptake; how it was run: as §1

Chain of Prostaglandin E2 receptor EP4 subtype (P35408 whole entry): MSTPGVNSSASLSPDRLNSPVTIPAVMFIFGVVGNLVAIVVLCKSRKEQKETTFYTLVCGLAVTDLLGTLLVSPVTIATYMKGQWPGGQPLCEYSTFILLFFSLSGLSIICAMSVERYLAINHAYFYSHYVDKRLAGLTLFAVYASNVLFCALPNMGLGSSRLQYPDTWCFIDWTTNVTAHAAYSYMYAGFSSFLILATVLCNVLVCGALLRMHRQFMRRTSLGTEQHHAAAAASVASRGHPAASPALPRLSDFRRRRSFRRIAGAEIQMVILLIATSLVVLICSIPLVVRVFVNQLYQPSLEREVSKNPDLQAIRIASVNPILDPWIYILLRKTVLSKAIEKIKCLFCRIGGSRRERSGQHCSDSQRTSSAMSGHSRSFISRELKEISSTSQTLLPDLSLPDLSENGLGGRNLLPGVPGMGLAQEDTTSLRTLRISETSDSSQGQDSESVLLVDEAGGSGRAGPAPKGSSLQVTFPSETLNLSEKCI

concentration at 12 h [1]: 955 nM
solubility at 0.5 h [2]: 890 µg/mL
IC50 (Cytochrome P450 1A2): 20 µM
IC50 [4]: > 100 µM
clearance [5]: 18 mL/min/kg
efflux ratio at 1 h (MDR1): 0.9
concentration at 1 h [6]: 1510 nM
solubility at 0.5 h [8]: 358 µg/mL
IC50 [9]: > 10 µM
bioavailability [10]: 7%
Kp at 12 h [11]: 0.24
concentration at 12 h [12]: 56 nM
SMILES: O=C([O-])c1cccc(Cc2cc(Cl)ccc2OCc2ccc(Cl)cc2F)n1.[Na+]
Activity (Rattus norvegicus [3]): Active
ED50 (Rattus norvegicus [7]): 3 mg/kg
